Active and inactive are the calls of the source. The calls are words filed in the database; no cut-off is given here.
Key:
[1] = target: T1, Prostaglandin E synthase (Homo sapiens) (UniProt O14684); test: Inhibition of mPGES-1 in human HeLa cells using PGH2 as substrate assessed as inhibition of IL-1beta/TNFalpha-stimulated PGE2 production at 5 uM preincubated for 30 mins followed by substrate addition measured after 1 min by LC-MS/MS analysis; format: cell-based
T1 sequence (whole entry): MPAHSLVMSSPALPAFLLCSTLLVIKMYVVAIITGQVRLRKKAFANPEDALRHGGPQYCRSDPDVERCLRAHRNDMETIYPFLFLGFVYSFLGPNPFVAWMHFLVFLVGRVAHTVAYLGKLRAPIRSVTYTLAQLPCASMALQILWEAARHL
How it was run: (§1)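 Microsomal fraction from HeLa, NIH-3T3 or RAW 264.7 cells, obtained by sonication and ultracentrifugation, resuspended in 0.1 M KPi pH 7.4 with 2.5 mM reduced GSH. Protein at 0.15 mg/mL (HeLa, NIH) or 0.3 mg/mL (RAW) incubated with compound 30 min on ice. Reaction started with 20 µM PGH₂, stopped after 1 min with FeCl₂/citric acid. PGE₂ quantified by SPE and LC–MS/MS. IC50 from four-parameter logistic fit of increasing concentrations.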

[2] = target: T2, Prostaglandin G/H synthase 2 (Homo sapiens) (UniProt P35354); test: Inhibition of LPS-stimulated COX2 in human whole blood assessed as reduction in PGE2 production by measuring remaining activity at 100 uM preincubated for 15 mins followed by LPS addition measured after 24 hrs by LC-MS/MS analysis
T2 sequence (whole entry): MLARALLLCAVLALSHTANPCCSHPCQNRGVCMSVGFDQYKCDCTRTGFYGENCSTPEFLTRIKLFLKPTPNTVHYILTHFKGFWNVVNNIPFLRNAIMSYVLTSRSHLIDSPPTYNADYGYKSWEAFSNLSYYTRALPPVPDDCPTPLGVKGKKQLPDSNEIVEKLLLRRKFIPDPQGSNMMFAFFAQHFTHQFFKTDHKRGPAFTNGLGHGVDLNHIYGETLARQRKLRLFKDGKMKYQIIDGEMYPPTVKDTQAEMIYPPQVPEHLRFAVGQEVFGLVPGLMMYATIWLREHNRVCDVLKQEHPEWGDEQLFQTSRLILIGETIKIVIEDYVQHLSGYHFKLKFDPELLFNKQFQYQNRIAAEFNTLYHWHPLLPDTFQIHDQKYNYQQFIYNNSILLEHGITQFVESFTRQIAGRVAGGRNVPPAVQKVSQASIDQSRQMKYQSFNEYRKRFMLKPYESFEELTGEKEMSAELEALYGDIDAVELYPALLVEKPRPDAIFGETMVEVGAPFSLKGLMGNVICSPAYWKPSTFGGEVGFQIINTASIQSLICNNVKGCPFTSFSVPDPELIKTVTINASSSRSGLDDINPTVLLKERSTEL
How it was run: (§2)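 Heparinized human whole blood (500 µL) mixed with compound in DMSO, with acetylsalicylic acid added to block COX-1, held 15 min at 37 °C, then stimulated with LPS in autologous plasma to induce COX-2/mPGES-1. After 24 h at 37 °C, samples chilled 5 min on ice; plasma collected, prostaglandins extracted and measured by LC–MS/MS. Remaining activity given relative to vehicle control.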

[3] = target: T3, Polyunsaturated fatty acid 5-lipoxygenase (Homo sapiens) (UniProt P09917); test: Inhibition of calcium ionophore (A23187)-stimulated human 5-LO assessed as reduction of 5(S)-HETE production by measuring remaining activity at 100 uM preincubated for 15 mins followed by calcium ionophore (A23187) addition measured after 15 mins by LC-MS/MS analysis
T3 sequence (whole entry): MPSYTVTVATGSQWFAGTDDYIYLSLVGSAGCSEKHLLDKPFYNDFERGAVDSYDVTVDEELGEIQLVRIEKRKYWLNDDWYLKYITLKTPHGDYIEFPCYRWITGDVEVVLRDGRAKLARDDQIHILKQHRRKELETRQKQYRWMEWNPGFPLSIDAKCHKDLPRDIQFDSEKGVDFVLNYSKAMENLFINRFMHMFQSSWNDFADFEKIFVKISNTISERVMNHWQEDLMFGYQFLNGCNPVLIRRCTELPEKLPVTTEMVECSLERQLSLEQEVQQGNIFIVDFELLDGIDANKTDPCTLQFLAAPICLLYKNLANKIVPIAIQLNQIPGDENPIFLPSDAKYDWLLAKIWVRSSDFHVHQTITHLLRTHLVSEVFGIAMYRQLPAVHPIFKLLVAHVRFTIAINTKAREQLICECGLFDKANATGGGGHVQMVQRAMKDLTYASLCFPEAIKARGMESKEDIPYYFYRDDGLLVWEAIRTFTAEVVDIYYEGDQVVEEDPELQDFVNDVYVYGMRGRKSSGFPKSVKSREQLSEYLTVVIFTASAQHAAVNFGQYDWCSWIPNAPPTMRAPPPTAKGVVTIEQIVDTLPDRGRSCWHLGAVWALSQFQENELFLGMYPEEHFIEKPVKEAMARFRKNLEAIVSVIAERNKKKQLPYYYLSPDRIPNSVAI
How it was run: (§3)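 Heparinized human whole blood (500 µL) preincubated with compound 15 min at 37 °C, then stimulated with 20 µM calcium ionophore A23187 in autologous plasma for 15 min at 37 °C. Plasma spiked with deuterated LTB₄ and HETE internal standards, extracted into ethyl acetate, analysed by LC–MS/MS. Inhibition scored when a level fell by 33% or more versus control.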

[4] = target: T4, Prostaglandin E synthase (Mus musculus) (UniProt Q9JM51); test: Inhibition of mPGES-1 in Swiss mouse NIH/3T3 cells using PGH2 as substrate assessed as inhibition of IL-1beta/TNFalpha-stimulated PGE2 production at 5 uM preincubated for 30 mins followed by substrate addition measured after 1 min by LC-MS/MS analysis; format: cell-based; how it was run: as §1
T4 sequence (whole entry): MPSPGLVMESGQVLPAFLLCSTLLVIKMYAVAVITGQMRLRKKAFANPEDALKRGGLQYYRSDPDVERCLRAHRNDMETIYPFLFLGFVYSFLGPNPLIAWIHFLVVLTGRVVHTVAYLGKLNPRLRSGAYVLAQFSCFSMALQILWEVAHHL

[5] = target: T3, Polyunsaturated fatty acid 5-lipoxygenase (Homo sapiens); test: Inhibition of calcium ionophore (A23187)-stimulated human 5-LO assessed as reduction of LTB4 production by measuring remaining activity at 100 uM preincubated for 15 mins followed by calcium ionophore (A23187) addition measured after 15 mins by LC-MS/MS analysis; how it was run: as §3
[6] = target: T2, Prostaglandin G/H synthase 2 (Homo sapiens); test: Inhibition of LPS-stimulated COX2 in human whole blood assessed as reduction in PGF2alpha production by measuring remaining activity at 100 uM preincubated for 15 mins followed by LPS addition measured after 24 hrs by LC-MS/MS analysis; how it was run: as §2
[7] = target: T4, Prostaglandin E synthase (Mus musculus); test: Inhibition of mPGES-1 in mouse RAW264.7 cells using PGH2 as substrate assessed as inhibition of LPS-stimulated PGE2 production at 5 uM preincubated for 30 mins followed by substrate addition measured after 1 min by LC-MS/MS analysis; format: cell-based; how it was run: as §1
Prostaglandin E synthase = target: T5, Prostaglandin E synthase (Homo sapiens, UniProt O14684); test: Inhibition of mPGES-1 in human HeLa cells using PGH2 as substrate assessed as inhibition of IL-1beta/TNFalpha-stimulated PGE2 production preincubated for 30 mins followed by substrate addition measured after 1 min by LC-MS/MS analysis; format: cell-based; how it was run: as §1
T5 sequence (O14684 whole entry): T1 sequence (whole entry)

HeLa = test: Cytotoxicity against IL-1beta/TNFalpha-stimulated human HeLa cells assessed as cell viability up to 10 uM after 24 hrs by WST-1 assay; format: cell-based
How it was run: (§4)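 HeLa cells seeded at 3 × 10³ per well in medium with 10% FCS, grown 24 h at 37 °C, then stimulated with IL-1b (1 ng/mL) + TNFa (5 ng/mL) and treated at the same time with compound (1, 10, 100 µM) or DMSO for 24 h. WST-1 reagent then added for 90–150 min; absorbance read at 450 nm against 620 nm reference.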

[8] = target: T1, Prostaglandin E synthase (Homo sapiens); test: Inhibition of mPGES-1 in human HeLa cells using PGH2 as substrate assessed as inhibition of IL-1beta/TNFalpha-stimulated PGE2 production at 100 uM after 24 hrs by LC-MS/MS analysis; format: cell-based
How it was run: (§5)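 HeLa cells (2 × 10⁴ per well) grown 24 h at 37 °C, then given fresh medium with 1 ng/mL IL-1b + 5 ng/mL TNFa (or PBS for unstimulated control) plus compound (1, 10 or 100 µM) or DMSO for 24 h at 37 °C. Supernatant mixed with H₃PO₄, EDTA and deuterated internal standards; PGE₂ measured by SPE and LC–MS/MS.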

[9] = target: T1, Prostaglandin E synthase (Homo sapiens); test: Inhibition of mPGES-1 in human HeLa cells using PGH2 as substrate assessed as inhibition of IL-1beta/TNFalpha-stimulated PGE2 production at 1 to 10 uM after 24 hrs by LC-MS/MS analysis; format: cell-based; how it was run: as §5
[10] = Cytotoxicity against IL-1beta/TNFalpha-stimulated human HeLa cells assessed as cell viability at 100 uM after 24 hrs by WST-1 assay; format: cell-based; settings: IL-1beta/TNFalpha-stimulated HeLa cells, read-out: Activity; how it was run: as §4
[11] = target: Prostaglandin G/H synthase 1 (Homo sapiens) (UniProt P23219); test: Inhibition of COX1 in human whole blood assessed as reduction in TXB2 production by measuring remaining activity at 100 uM after 1 hr by LC-MS/MS analysis
[12] = target: Prostaglandin G/H synthase 1 (Homo sapiens) (UniProt P23219); test: Inhibition of COX1 in human whole blood assessed as reduction in PGD2 production by measuring remaining activity at 100 uM after 1 hr by LC-MS/MS analysis

Chain of Prostaglandin G/H synthase 1 (Homo sapiens) (P23219 whole entry): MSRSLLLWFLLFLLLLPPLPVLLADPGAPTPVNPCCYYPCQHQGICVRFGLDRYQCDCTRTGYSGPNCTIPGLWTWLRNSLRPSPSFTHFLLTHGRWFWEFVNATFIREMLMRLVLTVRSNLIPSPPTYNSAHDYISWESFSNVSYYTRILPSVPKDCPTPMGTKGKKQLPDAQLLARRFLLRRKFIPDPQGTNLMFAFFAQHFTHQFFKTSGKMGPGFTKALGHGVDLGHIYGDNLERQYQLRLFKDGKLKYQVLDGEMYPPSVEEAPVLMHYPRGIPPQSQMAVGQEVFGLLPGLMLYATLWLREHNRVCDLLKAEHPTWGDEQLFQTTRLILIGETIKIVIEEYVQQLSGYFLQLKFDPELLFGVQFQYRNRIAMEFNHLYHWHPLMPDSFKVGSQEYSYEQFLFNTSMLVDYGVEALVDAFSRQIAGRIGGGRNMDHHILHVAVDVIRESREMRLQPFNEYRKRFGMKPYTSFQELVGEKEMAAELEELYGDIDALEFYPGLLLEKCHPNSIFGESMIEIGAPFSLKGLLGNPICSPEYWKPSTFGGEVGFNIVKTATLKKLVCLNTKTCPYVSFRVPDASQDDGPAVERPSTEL

SMILES	inhibition [1] [%]	further results
O=C(O)c1ccc(S(=O)(=O)N(Cc2ccc(Oc3ccccc3)cc2)CC2CCCCC2)cc1	79.2	
COc1ccc(CN(Cc2nc(C)cs2)S(=O)(=O)c2ccc(C(=O)O)cc2)cc1	2.9	
CCN(Cc1ccccc1)S(=O)(=O)c1ccc(C(=O)O)cc1	< 0	
O=C(O)c1ccc(S(=O)(=O)N(Cc2ccccc2)Cc2ccccc2)cc1	51.4	
N#Cc1ccc(S(=O)(=O)N(Cc2ccccc2)Cc2ccccc2)cc1	34.1	
O=C(O)c1cccc(S(=O)(=O)N(Cc2ccccc2)Cc2ccccc2)c1	35.8	
O=C(O)c1ccc(S(=O)(=O)N(Cc2ccc(-c3ccccc3)cc2)CC2CCCCC2)cc1	76	Activity [2]: 69.7%; Activity [3]: 75.9%; inhibition [4]: 51.9%; Activity [5]: 75.7%; Activity [6]: 117%; inhibition [7]: 44.4%; IC50 (Prostaglandin E synthase): 800 nM
O=C(O)c1ccc(S(=O)(=O)N2CCN(c3ccccc3)CC2)cc1	58.7	
O=C(O)c1ccc(CN(Cc2ccccc2)Cc2ccccc2)cc1	17.4	
CCN(c1ccccc1)S(=O)(=O)c1ccc(C(=O)O)cc1	< 0	
Cc1ccc(-c2cc(C(F)(F)F)nn2-c2ccc(S(N)(=O)=O)cc2)cc1 [CELECOXIB]		Activity (HeLa): Non-toxic; inhibition [8]: Active; inhibition [9]: inactive; viability at 24 h, 100 µM [10]: 50%
O=S(=O)(c1ccc(Cl)cc1)N(Cc1ccccc1)Cc1ccccc1	< 0	
COc1ccc(CN(Cc2ccsc2)S(=O)(=O)c2ccc(C(=O)O)cc2)cc1	11.9	
COc1ccc(CN(Cc2ccc(C#N)cc2)S(=O)(=O)c2ccc(C(=O)O)cc2)cc1	< 0	
O=C(O)c1ccc(S(=O)(=O)N(Cc2ccc(Cl)cc2)CC2CCCCC2)cc1	48.4	
CCCCN(Cc1ccccc1)S(=O)(=O)c1ccc(C(=O)O)cc1	19.1	Activity [11]: 97.8%; Activity [12]: 73.4%; Activity [2]: 62.8%; Activity (HeLa): Non-toxic; Activity [3]: 121%; Activity [5]: 124%; Activity [6]: 117%; inhibition [8]: Active; inhibition [9]: inactive; viability at 24 h, 100 µM [10]: 50%
O=C(O)c1ccc(S(=O)(=O)N(Cc2ccccc2)c2ccccc2)cc1	26.4	
O=C(O)c1ccc(S(=O)(=O)N(CCc2ccccc2)Cc2ccccc2)cc1	57	Activity [2]: 83.3%; Activity [6]: 117%
N#Cc1ccc(S(=O)(=O)N(Cc2ccccc2)Cc2ccc(Oc3ccccc3)cc2)cc1	1	
O=C(O)c1ccc(S(=O)(=O)N(CCCc2ccccc2)Cc2ccccc2)cc1	73	Activity [2]: 68%; Activity [6]: 129%
CCCCN(c1ccccc1)S(=O)(=O)c1ccc(C(=O)O)cc1	< 0	
O=S(=O)(c1ccc(C(F)(F)F)cc1)N(Cc1ccccc1)Cc1ccccc1	11.9	
O=S(=O)(c1ccccc1Cl)N(Cc1ccccc1)Cc1ccccc1	< 0	
O=S(=O)(c1ccc(F)cc1)N(Cc1ccccc1)Cc1ccccc1	< 0	
COc1ccc(CN(Cc2cccc(C#N)c2)S(=O)(=O)c2ccc(C(=O)O)cc2)cc1	6	
COc1ccc(CN(Cc2ccoc2)S(=O)(=O)c2ccc(C(=O)O)cc2)cc1	14.2	
O=S(=O)(c1cccc(Cl)c1)N(Cc1ccccc1)Cc1ccccc1	6.2	

From ChEMBL document CHEMBL3091291, “Synthesis and pharmacological characterization of benzenesulfonamides as dual species inhibitors of human and murine mPGES-1” (Bioorg Med Chem, 2013)
